Measurements: ChEMBL document CHEMBL2046406 (J Med Chem, 2012)
The source made the active and inactive calls. No cut-off for these calls is given here.

How the values were obtained:
Mu-type opioid receptor [1] = biological target: T1, Mu-type opioid receptor (Homo sapiens, UniProt P35372); experiment: biochemical; assay type: cell-based, CHO
[2] = biological target: T2, Kappa-type opioid receptor (Homo sapiens, UniProt P41145); experiment: biochemical; assay type: cell-based, CHO
[3] = biological target: Delta-type opioid receptor (Homo sapiens, UniProt P41143); experiment: Displacement of [3H]-naltrindole from human delta opioid receptor expressed in CHO cells after 3 hrs by scintillation counting; assay type: cell-based
Sequence of Delta-type opioid receptor (P41143 whole entry): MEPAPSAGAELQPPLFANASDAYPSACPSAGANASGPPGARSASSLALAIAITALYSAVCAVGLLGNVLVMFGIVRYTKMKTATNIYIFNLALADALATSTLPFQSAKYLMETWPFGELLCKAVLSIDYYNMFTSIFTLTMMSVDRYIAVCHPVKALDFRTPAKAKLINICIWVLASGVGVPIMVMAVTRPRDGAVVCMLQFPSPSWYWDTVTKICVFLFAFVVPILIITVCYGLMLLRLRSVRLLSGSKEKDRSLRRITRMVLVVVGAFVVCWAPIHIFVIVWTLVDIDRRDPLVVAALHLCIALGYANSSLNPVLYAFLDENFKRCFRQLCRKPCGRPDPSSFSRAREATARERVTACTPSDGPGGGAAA
Method in brief: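 CHO membranes expressing human KOR or DOR incubated with radioligand and 12 compound concentrations in 1 mL 50 mM Tris-HCl, pH 7.5, at 25 °C. […] Nonspecific binding with 10 μM naloxone. Three experiments in triplicate.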

Mu-type opioid receptor [4] = biological target: T1, Mu-type opioid receptor; experiment: Agonist activity at human mu opioid receptor expressed in CHO cells assessed as stimulation of […]GTPgammaS binding after 60 mins by scintillation counting; assay type: functional, cell-based
Mu-type opioid receptor [5] = biological target: T1, Mu-type opioid receptor; experiment: Antagonist activity at human mu opioid receptor expressed in CHO cells assessed as inhibition of DAMGO-induced […]GTPgammaS binding after 60 mins by scintillation counting; assay type: functional, cell-based
[6] = biological target: T2, Kappa-type opioid receptor; experiment: Agonist activity at human kappa opioid receptor expressed in CHO cells assessed as stimulation of […]GTPgammaS binding after 60 mins by scintillation counting; assay type: functional, cell-based
[7] = biological target: T2, Kappa-type opioid receptor; experiment: Agonist activity at human kappa opioid receptor expressed in CHO cells assessed as stimulation of […]GTPgammaS binding after 60 mins by scintillation counting relative to control; assay type: functional, cell-based
Method in brief: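 Membranes from CHO cells stably expressing human KOR (15 μg protein per tube) or MOR (7.5 μg protein per tube). Nonspecific binding with 10 μM GTPγS. Filtration, then scintillation counting. Triplicate, at least three experiments.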

[8] = biological target: T2, Kappa-type opioid receptor; experiment: Antagonist activity at human kappa opioid receptor expressed in CHO cells assessed as inhibition of U50488-induced […]GTPgammaS binding after 60 mins by scintillation counting; assay type: functional, cell-based
Method in brief: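 κ antagonism: hKOR-CHO membranes incubated with compound plus 100 nM U50,488.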

Homo sapiens [9] = species on record: Homo sapiens; experiment: Selectivity index, ratio of inhibition of human delta opioid receptor to inhibition of human mu opioid receptor
Homo sapiens [10] = species on record: Homo sapiens; experiment: Selectivity index, ratio of inhibition of human kappa opioid receptor to inhibition of human mu opioid receptor
Mu-type opioid receptor [11] = biological target: T1, Mu-type opioid receptor; experiment: Agonist activity at human mu opioid receptor expressed in CHO cells assessed as stimulation of […]GTPgammaS binding after 60 mins by scintillation counting relative to control; assay type: functional, cell-based
Mu-type opioid receptor [12] = biological target: T1, Mu-type opioid receptor; experiment: Antagonist activity at human mu opioid receptor expressed in CHO cells assessed as inhibition of DAMGO-induced […]GTPgammaS binding after 60 mins by scintillation counting relative to control; assay type: functional, cell-based
Homo sapiens [13] = species on record: Homo sapiens; experiment: Selectivity index, ratio of inhibition of human delta opioid receptor to inhibition of human kappa opioid receptor

T1 sequence (P35372 whole entry): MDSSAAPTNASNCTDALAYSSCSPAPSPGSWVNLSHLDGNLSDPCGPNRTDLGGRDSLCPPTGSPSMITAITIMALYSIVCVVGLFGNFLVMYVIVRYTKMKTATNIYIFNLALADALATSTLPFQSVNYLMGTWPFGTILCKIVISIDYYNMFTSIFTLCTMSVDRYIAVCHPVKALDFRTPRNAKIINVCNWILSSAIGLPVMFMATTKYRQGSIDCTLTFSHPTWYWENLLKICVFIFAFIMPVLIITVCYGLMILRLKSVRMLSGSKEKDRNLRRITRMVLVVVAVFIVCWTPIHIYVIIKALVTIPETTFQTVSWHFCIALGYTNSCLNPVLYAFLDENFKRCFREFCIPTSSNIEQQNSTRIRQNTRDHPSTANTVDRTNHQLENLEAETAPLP
T2 sequence (P41145 whole entry): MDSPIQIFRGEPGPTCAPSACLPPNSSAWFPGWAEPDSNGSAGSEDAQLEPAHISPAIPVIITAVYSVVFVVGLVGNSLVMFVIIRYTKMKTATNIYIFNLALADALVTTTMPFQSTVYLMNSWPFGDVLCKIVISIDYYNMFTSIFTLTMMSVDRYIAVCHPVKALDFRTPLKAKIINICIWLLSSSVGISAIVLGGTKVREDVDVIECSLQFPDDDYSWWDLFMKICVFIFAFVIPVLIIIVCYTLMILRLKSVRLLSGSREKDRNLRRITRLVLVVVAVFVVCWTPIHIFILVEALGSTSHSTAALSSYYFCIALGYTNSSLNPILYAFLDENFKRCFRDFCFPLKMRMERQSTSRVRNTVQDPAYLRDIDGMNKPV

SMILES | Ki (Mu-type opioid receptor [1]) [nM] | Ki [2] [nM] | Ki [3] [nM] | EC50 (Mu-type opioid receptor [4]) [nM] | IC50 (Mu-type opioid receptor [5]; cho) | EC50 [6] [nM] | Emax [7] [%] | Activity [8] | Selectivity ratio (Homo sapiens [9]) | Selectivity ratio (Homo sapiens [10]) | Emax (Mu-type opioid receptor [11]) [%] | IC50 (Mu-type opioid receptor [5]; read-out: IC50) [nM] | Imax (Mu-type opioid receptor [12]) | Selectivity ratio (Homo sapiens [13])
CN1CC[C@]23CCCC[C@H]2[C@H]1Cc1ccc(NCc2cccc(O)c2)cc13 | 0.42 | 10 | 720 | 6.5 | Not Active | 230 | 140 | inactive |  |  |  |  |  | 
c1cc2c(cc1CNc1ccc3c(c1)[C@@]14CCCC[C@H]1[C@@H](C3)N(CC1CCC1)CC4)OCO2 | 0.34 | 1.1 | 53 | 3.6 |  | 27 | 130 | inactive | 3 | 160 | 39 | 94 | 60% | 
CN(Cc1ccc(O)cc1)c1ccc2c(c1)[C@@]13CCCC[C@H]1[C@@H](C2)N(CC1CCC1)CC3 | 3.2 | 4.1 | 530 |  |  |  |  |  |  | 170 |  |  |  | 170
Oc1ccc(CNc2ccc3c(c2)[C@@]24CCCC[C@H]2[C@@H](C3)N(CC2CC2)CC4)cc1 | 0.28 | 0.27 | 13 |  |  | 1.8 | 100 | inactive |  | 44 | 19 | 7.6 | 80% | 44
Clc1ccc(CNc2ccc3c(c2)[C@@]24CCCC[C@H]2[C@@H](C3)N(CC2CCC2)CC4)cc1 | 1.7 | 4.5 | 100 |  |  |  |  |  | 3 | 59 |  |  |  | 
c1cc2c(cc1CNc1ccc3c(c1)[C@@]14CCCC[C@H]1[C@@H](C3)N(CC1CC1)CC4)OCO2 | 0.17 | 0.53 | 20 |  |  | 0.077 | 120 | inactive | 3 | 120 | 18 | 0.21 | 72% | 
COc1ccccc1CNc1ccc2c(c1)[C@@]13CCCC[C@H]1[C@@H](C2)N(CC1CC1)CC3 | 1.2 | 1.3 | 160 |  |  |  |  |  |  | 130 |  |  |  | 130
Oc1cccc(CNc2ccc3c(c2)[C@@]24CCCC[C@H]2[C@@H](C3)N(CC2CC2)CC4)c1 | 0.16 | 0.36 | 41 |  |  | 3.9 | 98 | inactive | 2 | 260 | 27 | 3.5 | 79% | 
COc1cccc(CNc2ccc3c(c2)[C@@]24CCCC[C@H]2[C@@H](C3)N(CC2CC2)CC4)c1 | 0.51 | 1.5 | 110 |  |  | 0.43 | 130 | inactive | 3 | 220 | 23 | 2 | 77% | 
COc1ccc(CNc2ccc3c(c2)[C@@]24CCCC[C@H]2[C@@H](C3)N(CC2CC2)CC4)cc1 |  |  |  | 6.8 |  | 5.3 | 130 | inactive | 2 | 65 | 30 | 10 | 67% | 
CN(Cc1ccc(Cl)cc1)c1ccc2c(c1)[C@@]13CCCC[C@H]1[C@@H](C2)N(CC1CCC1)CC3 | 26 | 27 | 730 |  |  |  |  |  |  | 28 |  |  |  | 28
COc1ccccc1CNc1ccc2c(c1)[C@@]13CCCC[C@H]1[C@@H](C2)N(CC1CCC1)CC3 | 2.7 | 2.2 | 61 |  |  |  |  |  |  | 28 |  |  |  | 28
CN(Cc1cccc(O)c1)c1ccc2c(c1)[C@@]13CCCC[C@H]1[C@@H](C2)N(CC1CCC1)CC3 | 17 | 23 | 170 |  |  |  |  |  |  | 10 |  |  |  | 10
COc1cccc(CN(C)c2ccc3c(c2)[C@@]24CCCC[C@H]2[C@@H](C3)N(CC2CCC2)CC4)c1 | 13 | 25 | 350 |  |  |  |  |  | 2 | 27 |  |  |  | 
c1ccc(CNc2ccc3c(c2)[C@@]24CCCC[C@H]2[C@@H](C3)N(CC2CCC2)CC4)cc1 |  |  |  |  |  |  |  |  | 2 | 76 |  |  |  | 
Oc1ccc(CNc2ccc3c(c2)[C@@]24CCCC[C@H]2[C@@H](C3)N(CC2CCC2)CC4)cc1 | 0.35 | 2.3 | 120 | 3.6 |  | 38 | 130 | inactive | 7 | 340 | 38 | 75 | 56% | 
c1ccc(CNc2ccc3c(c2)[C@@]24CCCC[C@H]2[C@@H](C3)N(CC2CC2)CC4)cc1 |  |  |  |  |  |  |  |  |  | 112 |  |  |  | 112
C[C@@H](NC(=O)[C@@H](N)Cc1ccc(O)cc1)C(=O)NCC(=O)N(C)[C@@H](Cc1ccccc1)C(=O)NCCO |  |  |  |  |  |  |  |  |  |  |  |  | inactive | 
COc1ccccc1CN(C)c1ccc2c(c1)[C@@]13CCCC[C@H]1[C@@H](C2)N(CC1CCC1)CC3 | 14 | 19 | 190 |  |  |  |  |  |  | 14 |  |  |  | 14
COc1ccc(CNc2ccc3c(c2)[C@@]24CCCC[C@H]2[C@@H](C3)N(CC2CCC2)CC4)cc1 | 0.86 | 4.5 | 260 | 7.8 |  | 50 | 120 | inactive | 5 | 300 | 34 | 150 | 55% | 
Oc1cccc(CNc2ccc3c(c2)[C@@]24CCCC[C@H]2[C@@H](C3)N(CC2CCC2)CC4)c1 | 0.32 | 1.9 | 230 |  |  |  |  |  | 6 | 720 | 30 | 4.8 | 74% | 
COc1ccc(CN(C)c2ccc3c(c2)[C@@]24CCCC[C@H]2[C@@H](C3)N(CC2CCC2)CC4)cc1 | 9.5 | 8.5 | 290 |  |  |  |  |  |  | 34 |  |  |  | 34
